Measurements reported in ChEMBL document CHEMBL3758073, “Synthesis and Biochemical Evaluation of 3-Phenoxy-1,4-diarylazetidin-2-ones as Tubulin-Targeting Antitumor Agents” (J Med Chem, 2016).

Assays:
MCF7 [1] = test: Antiproliferative activity against human MCF7 cells assessed as cell viability pre-incubated for 24 hrs with CO2 followed by compound addition after 72 hrs by MTT assay; type: functional, cell-based
How it was run: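 MCF-7 grown in Eagle's MEM with 10% FBS, 2 mM L-glutamine, penicillin/streptomycin and 1% non-essential amino acids. Cells seeded at 2.5 x 10⁴ cells/mL, 24 h at 37 °C, then dosed from ethanol stocks over 1 nM–100 µM (vehicle 1% v/v ethanol) for 72 h. MTT at 1 mg/mL final, 2 h in the dark, DMSO solubilisation. Viability set against untreated controls; IC50 is the mean of three experiments in triplicate.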

MCF7 [2] = test: Cytotoxicity against human MCF7 cells assessed as induction of cell death at 10 uM after 72 hrs by LDH assay; type: cell-based; conditions: mcf7, 72 h
How it was run: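 Cell death in MCF-7 measured by LDH release. Seeding and dosing as for the MTT assay; after 72 h, lysis solution added to blank wells for 1 h to give 100% death. Supernatant mixed with substrate (INT to formazan) for 30 min at rt in the dark, then stopped and read at 490 nm. Percentage cell death reported at 10 μM; assays in triplicate.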

Structure (SMILES)	IC50 (MCF7 [1]) [µM]	Activity (MCF7 [2]) [%]
COc1ccc([C@@H]2[C@H](Oc3ccccc3)C(=O)N2c2cc(OC)c(OC)c(OC)c2)cc1N	12.2	7.7
COc1ccc([C@@H]2[C@@H](Oc3ccccc3)C(=O)N2c2cc(OC)c(OC)c(OC)c2)cc1 (relative stereo)	6.9	7.3
COc1cc(N2C(=O)[C@@H](Oc3ccccc3)[C@H]2c2ccc3ccccc3c2)cc(OC)c1OC (relative stereo)	282	10.7
COc1cc(N2C(=O)[C@@H](Oc3ccccc3)[C@H]2c2ccc(N=[N+]=[N-])cc2)cc(OC)c1OC (relative stereo)	23	5.8
COc1ccc([C@@H]2[C@@H](Oc3ccccc3)C(=O)N2c2cc(OC)c(OC)c(OC)c2)cc1[N+](=O)[O-] (relative stereo)	4.1	5.2
COc1cc([C@@H]2[C@H](Oc3ccccc3)C(=O)N2c2cc(OC)c(OC)c(OC)c2)ccc1O (relative stereo)	32	5.1
COc1ccc([C@@H]2[C@H](Oc3ccccc3)CN2c2cc(OC)c(OC)c(OC)c2)cc1O	3.3	19.8
COc1ccc([C@@H]2[C@H](Oc3ccccc3)C(=O)N2c2cc(OC)c(OC)c(OC)c2)cc1[N+](=O)[O-] (relative stereo)	69	5.3
COc1cc(N2C(=O)[C@@H](Oc3ccccc3)[C@H]2c2cccc([N+](=O)[O-])c2)cc(OC)c1OC (relative stereo)	30	16.7
COc1cc([C@@H]2[C@H](Oc3ccccc3)C(=O)N2c2cc(OC)c(OC)c(OC)c2)cc(OC)c1OC (relative stereo)	29	0
COc1cc(N2C(=O)[C@@H](Oc3ccccc3)[C@H]2c2cccc(O)c2)cc(OC)c1OC (relative stereo)	54	22
COc1cc(N2C(=O)[C@@H](Oc3ccccc3)[C@H]2c2cccc(N)c2)cc(OC)c1OC (relative stereo)	17	48
COc1ccc([C@@H]2[C@H](Oc3ccccc3)C(=O)N2c2cc(OC)c(OC)c(OC)c2)cc1OP(=O)(O)O (relative stereo)	42	
COc1ccc([C@@H]2[C@H](Oc3ccccc3)C(=O)N2c2cc(OC)c(OC)c(OC)c2)cc1NC(=O)C(C)N (relative stereo)	9.2	
COc1ccc([C@@H]2[C@H](Oc3ccccc3)C(=O)N2c2cc(OC)c(OC)c(OC)c2)cc1 (relative stereo)	35	6.5
COc1ccc(N2C(=O)[C@@H](Oc3ccccc3)[C@H]2c2ccc(OC)c(O)c2)cc1 (relative stereo)	49	10.4
COc1ccc([C@@H]2[C@@H](Oc3ccccc3)C(=O)N2c2cc(OC)c(OC)c(OC)c2)cc1NC(=O)C(C)N (relative stereo)	0.23	
COc1ccc([C@@H]2[C@H](Oc3ccccc3)C(=O)N2c2cc(OC)c(OC)c(OC)c2)cc1NC(=O)CCCc1ccc(N(CCCl)CCCl)cc1 (relative stereo)	145	3.2
COc1cc([N+](=O)[O-])c([C@@H]2[C@H](Oc3ccccc3)C(=O)N2c2cc(OC)c(OC)c(OC)c2)cc1O (relative stereo)	59	9.9
COc1cc(N2C(=O)[C@@H](Oc3ccccc3)[C@H]2c2cccc3ccccc23)cc(OC)c1OC (relative stereo)	53	4.6
COc1cc(N2C(=O)[C@@H](Oc3ccccc3)[C@H]2c2cc(N)c(OC)c(O)c2)cc(OC)c1OC (relative stereo)	8.8	14
COc1cc(N2C(=O)[C@@H](Oc3ccccc3)[C@H]2c2cc(O)c(OC)c([N+](=O)[O-])c2)cc(OC)c1OC (relative stereo)	69	12.1
COc1ccc([C@@H]2[C@H](Oc3ccccc3)C(=O)N2c2cc(OC)c(OC)c(OC)c2)cc1OC (relative stereo)	26	11.2
CCOC(=O)/C=C/c1ccc([C@@H]2[C@H](Oc3ccccc3)C(=O)N2c2cc(OC)c(OC)c(OC)c2)cc1 (relative stereo)	87	

Structure (SMILES)	IC50 (MCF7 [1]) [µM]	Activity (MCF7 [2]) [%]
COc1cc(N2C(=O)[C@@H](Oc3ccccc3)[C@H]2c2ccc(O)cc2)cc(OC)c1OC (relative stereo)	48	0.1
COc1ccc([C@@H]2[C@H](Oc3cc(OC)c(OC)c(OC)c3)C(=O)N2c2cc(OC)c(OC)c(OC)c2)cc1O (relative stereo)	33	10.9
COc1cc(N2C(=O)[C@@H](Oc3ccccc3)[C@H]2c2ccc(C#N)cc2)cc(OC)c1OC (relative stereo)	31.6	4.8
COc1cc(N2C(=O)[C@@H](Oc3ccccc3)[C@H]2c2ccc3c(c2)OCO3)cc(OC)c1OC (relative stereo)	48	8.3
COc1ccc([C@@H]2[C@H](Oc3ccccc3)C(=O)N2c2cc(OC)c(OC)c(OC)c2)cc1OC(=O)CCCc1ccc(N(CCCl)CCCl)cc1 (relative stereo)	0.41	8
COc1ccc([C@@H]2[C@H](Oc3ccccc3)C(=O)N2c2cc(OC)c(OC)c(OC)c2)cc1NC(=O)CN (relative stereo)	6.5	
COc1cc(N2C(=O)[C@@H](Oc3ccccc3)[C@H]2c2ccc(SC)cc2)cc(OC)c1OC (relative stereo)	7.7	8.1
COc1ccc([C@@H]2[C@H](Oc3ccccc3)C(=O)N2c2cc(OC)c(OC)c(OC)c2)cc1F (relative stereo)	6.3	70
COc1ccc([C@@H]2[C@H](Oc3ccccc3)C(=O)N2c2cc(OC)c(OC)c(OC)c2)c([N+](=O)[O-])c1O (relative stereo)	89	12.7
COc1cc(N2C(=O)[C@@H](Oc3ccccc3)[C@H]2c2ccc(Br)cc2)cc(OC)c1OC (relative stereo)	48	
COc1ccc([C@@H]2[C@H](Oc3ccccc3)C(=O)N2c2cc(OC)c(OC)c(OC)c2)cc1Br (relative stereo)	5.1	6.4
COc1cc(N)c([C@@H]2[C@H](Oc3ccccc3)C(=O)N2c2cc(OC)c(OC)c(OC)c2)cc1O (relative stereo)	20	70
COc1ccc([C@@H]2[C@H](Oc3ccccc3)C(=S)N2c2cc(OC)c(OC)c(OC)c2)cc1O (relative stereo)	7.5	4.8
COc1cc(N2C(=O)[C@@H](Oc3ccccc3)[C@H]2c2ccc([N+](=O)[O-])cc2)cc(OC)c1OC (relative stereo)	63	27
COc1ccc([C@@H]2[C@H](Oc3ccccc3)C(=O)N2c2cc(OC)c(OC)c(OC)c2)c(N)c1O (relative stereo)	19	52
COc1cc(N2C(=O)[C@@H](Oc3ccccc3)[C@H]2c2ccc(S(C)(=O)=O)cc2)cc(OC)c1OC (relative stereo)	62	10.2
COc1cc(N2C(=O)[C@@H](Oc3ccccc3)[C@H]2c2ccc([S+](C)[O-])cc2)cc(OC)c1OC (relative stereo)	20	1.7
COc1cc(N2C(=O)[C@@H](Oc3ccccc3)[C@H]2c2ccc(N)cc2)cc(OC)c1OC (relative stereo)	160	14.7
COc1cc(N2C(=O)[C@@H](Oc3ccccc3)[C@H]2c2ccc(O)c(O)c2)cc(OC)c1OC (relative stereo)	4.5	6
COc1cccc([C@@H]2[C@H](Oc3ccccc3)C(=O)N2c2cc(OC)c(OC)c(OC)c2)c1 (relative stereo)	171	22
O=C(O)CCCc1ccc(N(CCCl)CCCl)cc1 [CHLORAMBUCIL]	97	8
COc1ccc([C@@H]2[C@@H](Oc3ccccc3)C(=O)N2c2cc(OC)c(OC)c(OC)c2)cc1OP(=O)(O)O (relative stereo)	23	
COc1ccc([C@@H]2[C@@H](Oc3ccccc3)C(=O)N2c2cc(OC)c(OC)c(OC)c2)cc1Br (relative stereo)	31	3.9
